Reference: ChEMBL document CHEMBL2396550, “Manzamine A, a marine-derived alkaloid, inhibits accumulation of cholesterol ester in macrophages and suppresses hyperlipidemia and atherosclerosis in vivo” (Bioorg Med Chem, 2013)
Active and inactive are the calls of the source. No cut-off for these calls is given here.

Key:
[1] = molecular target: T1, Sterol O-acyltransferase 1 (Homo sapiens, UniProt P35610); experiment: Inhibition of macrophage ACAT (unknown origin)
T1 sequence (P35610 whole entry): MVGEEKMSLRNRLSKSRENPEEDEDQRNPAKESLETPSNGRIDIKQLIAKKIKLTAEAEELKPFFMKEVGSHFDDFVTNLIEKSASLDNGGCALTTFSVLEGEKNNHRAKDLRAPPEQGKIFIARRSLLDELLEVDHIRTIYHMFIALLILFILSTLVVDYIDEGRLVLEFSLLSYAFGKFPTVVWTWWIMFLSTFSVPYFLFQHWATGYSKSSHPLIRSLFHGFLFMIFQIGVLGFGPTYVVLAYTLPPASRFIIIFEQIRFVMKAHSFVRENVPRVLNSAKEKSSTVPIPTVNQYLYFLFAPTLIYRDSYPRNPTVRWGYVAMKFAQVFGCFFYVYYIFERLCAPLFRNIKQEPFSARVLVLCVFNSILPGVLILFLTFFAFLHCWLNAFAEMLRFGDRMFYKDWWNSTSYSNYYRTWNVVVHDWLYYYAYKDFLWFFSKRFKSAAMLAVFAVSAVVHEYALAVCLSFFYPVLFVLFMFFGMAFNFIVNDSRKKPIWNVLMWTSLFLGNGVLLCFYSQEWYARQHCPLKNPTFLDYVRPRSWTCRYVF

[2] = Inhibition of microsomal ACAT in cholesterol-fed JW rabbit intestine using [14C]oleoyl-CoA as substrate incubated for 5 mins prior to substrate addition measured after 5 to 10 mins by liquid scintillation counting analysis; format: microsomes, Oryctolagus cuniculus
MDM [3] = experiment: Antihyperlipidemic activity in human MDM assessed as inhibition of acetylated LDL-induced [3H]-cholesterol ester accumulation at 20 uM after 24 hrs by radioscanner analysis in presence of [3H]-oleate-conjugated BSA; format: functional
How it was run: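 Monocytes were isolated from healthy-volunteer blood on Ficoll, allowed to adhere for 1 h, then differentiated for 7 days into macrophages in DMEM with 10% pooled human serum. The macrophages were incubated for 24 h at 37 °C in 5% CO2 with 50 μg/mL AcLDL, 0.1 mM BSA-conjugated [3H]oleate and 20 μM sample. Cellular lipids were extracted, [3H]CE was separated by TLC, and it was quantified by radioscanner.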

[4] = molecular target: T2, Sterol O-acyltransferase 2 (Homo sapiens, UniProt O75908); experiment: Inhibition of ACAT2 in human MDM assessed as inhibition of acetylated LDL-induced cholesterol ester accumulation after 1 hr by HPLC analysis
T2 sequence (O75908 whole entry): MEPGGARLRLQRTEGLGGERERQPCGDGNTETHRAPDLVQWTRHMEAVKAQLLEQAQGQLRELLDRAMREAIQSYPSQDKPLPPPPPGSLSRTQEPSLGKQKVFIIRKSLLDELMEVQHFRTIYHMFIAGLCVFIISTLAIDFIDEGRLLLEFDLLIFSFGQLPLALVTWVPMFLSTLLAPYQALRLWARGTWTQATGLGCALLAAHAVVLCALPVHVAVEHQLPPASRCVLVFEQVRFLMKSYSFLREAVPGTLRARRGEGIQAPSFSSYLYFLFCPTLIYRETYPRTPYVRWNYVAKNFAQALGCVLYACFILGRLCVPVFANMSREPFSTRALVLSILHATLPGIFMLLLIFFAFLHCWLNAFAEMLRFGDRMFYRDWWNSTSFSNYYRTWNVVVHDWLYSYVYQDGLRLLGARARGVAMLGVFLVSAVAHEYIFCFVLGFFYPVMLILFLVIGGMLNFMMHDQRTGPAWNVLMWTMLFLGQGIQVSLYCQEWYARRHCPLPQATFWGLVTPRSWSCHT

[5] = molecular target: T1, Sterol O-acyltransferase 1
Mus musculus [6] = experiment: Antiatherosclerotic activity in apoE-deficient C57BL/6 mouse assessed as decrease in atherosclerotic lesion size in aortic sinus at 30 mg/kg/day administered through feeding measured after 80 days by oil red O/hematoxylin staining assay relative to control; format: functional; parameters: scale not given: the % may be the effect or the level left
Mus musculus [7] = experiment: Antiatherosclerotic activity in apoE-deficient C57BL/6 mouse assessed as decrease in plasma triglyceride level at 30 mg/kg/day administered through feeding measured after 80 days relative to control; format: functional; parameters: scale not given: the % may be the effect or the level left
Mus musculus [8] = experiment: Antiatherosclerotic activity in apoE-deficient C57BL/6 mouse assessed as decrease in plasma LDL cholesterol level at 30 mg/kg/day administered through feeding measured after 80 days relative to control; format: functional; parameters: scale not given: the % may be the effect or the level left
Mus musculus [9] = experiment: Antiatherosclerotic activity in apoE-deficient C57BL/6 mouse assessed as decrease in plasma free cholesterol level at 30 mg/kg/day administered through feeding measured after 80 days relative to control; format: functional; parameters: scale not given: the % may be the effect or the level left
Mus musculus [10] = experiment: Antiatherosclerotic activity in apoE-deficient C57BL/6 mouse assessed as decrease in total plasma cholesterol level at 30 mg/kg/day administered through feeding measured after 80 days relative to control; format: functional; parameters: scale not given: the % may be the effect or the level left
[11] = (§1) Inhibition of microsomal ACAT in apoE-deficient mouse peritoneal macrophage using [14C]oleoyl-CoA as substrate assessed as formation of cholesteryl [14C]-oleate […] by TLC analysis
Mus musculus [12] = organism: Mus musculus; experiment: as §1
[13] = (§2) Antihyperlipidemic activity in apoE-deficient mouse peritoneal macrophages assessed as inhibition of acetylated LDL-induced [3H]-cholesterol ester accumulation after 24 hrs by radioscanner analysis in presence of [3H]-oleate-conjugated BSA; format: functional, cell-based; conditions: Peritoneal macrophage cell
How it was run: (§3)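 Peritoneal macrophages from apoE-deficient mice, cultured in DMEM with 10% pooled human serum, 37 °C, 5% CO2. [3H]CE accumulation after AcLDL loading was measured by the [3H]oleate/TLC method.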

[14] = system: Peritoneal macrophage cell; experiment: as §2; format: functional, cell-based; how it was run: as §3
[15] = molecular target: T3, Sterol O-acyltransferase 2 (Homo sapiens) (UniProt O75908); experiment: (§4) Non-competitive inhibition of human microsomal ACAT2 overexpressed in CHO cells using [14C]oleoyl-CoA as substrate assessed as formation of cholesteryl [14C]-oleate […]
T3 sequence (whole entry): T2 sequence (O75908 whole entry)

[16] = molecular target: T2, Sterol O-acyltransferase 2; experiment: as §4
[17] = molecular target: T4, Sterol O-acyltransferase 1 (Homo sapiens) (UniProt P35610); experiment: (§5) Non-competitive inhibition of human microsomal ACAT1 overexpressed in CHO cells using [14C]oleoyl-CoA as substrate assessed as formation of cholesteryl [14C]-oleate […]
T4 sequence (whole entry): T1 sequence (P35610 whole entry)

[18] = molecular target: T1, Sterol O-acyltransferase 1; experiment: as §5
MDM [19] = experiment: Effect on ACAT expression in human MDM at 5 to 30 uM after 24 hrs by immunoblot analysis; format: functional
How it was run: (§6)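 HMDMs exposed 24 h to graded compound concentrations, solubilised in 1% Triton X-100, boiled in SDS sample buffer, then N-glycosidase-treated at 37 °C for 24 h. 10 μg protein run on 10% SDS-PAGE and immunoblotted for human ACAT-1, SR-A (E5) or SR-BI, with β-actin reprobe; band density quantified.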

CHO [20] = experiment: Antihyperlipidemic activity in CHO cells overexpressing human ACAT2 assessed as inhibition of [3H]-cholesterol ester accumulation after 24 hrs by radioscanner analysis in presence of [3H]-oleate-conjugated BSA; format: functional, cell-based; conditions: Cricetulus griseus
How it was run: (§7)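 CHO cells stably overexpressing human ACAT-1 or ACAT-2, grown in F-12 HAM with 10% FCS and G418 800 μg/mL. Incubated 24 h in medium with 10% FCS, 0.1 mM [3H]oleate–BSA and graded compound concentrations; no AcLDL. Lipids extracted, [3H]CE separated by TLC and counted by radioscanner.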

CHO [21] = experiment: Antihyperlipidemic activity in CHO cells overexpressing human ACAT1 assessed as inhibition of [3H]-cholesterol ester accumulation after 24 hrs by radioscanner analysis in presence of [3H]-oleate-conjugated BSA; format: functional, cell-based; conditions: Cricetulus griseus; how it was run: as §7
MDM [22] = experiment: Effect on scavenger receptor-A expression in human MDM at 5 to 30 uM after 24 hrs by immunoblot analysis; format: functional; how it was run: as §6
MDM [23] = experiment: Effect on scavenger receptor-B1 expression in human MDM at 5 to 30 uM after 24 hrs by immunoblot analysis; format: functional; how it was run: as §6
[24] = Cytotoxicity against human MDM assessed as cell viability at 50 uM after 24 hrs by WST-8 assay
How it was run: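 HMDMs seeded at 1×10^4 per well, treated with compound; viability read by WST-8 assay.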

MDM [25] = experiment: Inhibition of endocytic [125I]-acetylated LDL uptake in human MDM at 50 uM after 5 hrs; format: functional
How it was run: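 Day-7 HMDMs in DMEM with 3% BSA, incubated 5 h at 37 °C with 125I-AcLDL (50 μg/mL, 600 cpm/ng) plus compound. Degradation was measured as TCA-soluble, AgNO3-cleared medium radioactivity. Cell-associated counts came from 0.1 M NaOH lysates after ice-cold PBS/1% BSA washes and were normalised to protein.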

[26] = Cytotoxicity against human MDM assessed as inhibition of acetylated LDL-induced [3H]-triglyceride synthesis at 50 uM after 24 hrs by radioscanner analysis in presence of [3H]-oleate-conjugated BSA
How it was run: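 HMDMs incubated 24 h with AcLDL 50 μg/mL and 0.1 mM [3H]oleate–BSA with or without compound; extracted lipids assayed for TG-[3H]oleate radioactivity.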

[27] = Cytotoxicity against human MDM assessed as change in cell morphology at 50 uM
[28] = (§8) Antihyperlipidemic activity in human MDM assessed as inhibition of acetylated LDL-induced [3H]-cholesterol ester accumulation after 24 hrs by radioscanner analysis in presence of [3H]-oleate-conjugated BSA; format: functional
How it was run: (§9)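 Human monocytes from healthy volunteer blood by Ficoll, adhered 1 h, differentiated 7 days in DMEM with 10% pooled human serum. Monolayers incubated 24 h with AcLDL 50 μg/mL plus 0.1 mM [3H]oleate–BSA with or without compound; lipids extracted, [3H]cholesteryl oleate separated by TLC and counted by radioscanner.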

MDM [29] = experiment: as §8; format: functional; how it was run: as §9
[30] = molecular target: T4, Sterol O-acyltransferase 1 (Homo sapiens); experiment: (§10) Non-competitive inhibition of microsomal ACAT in human MDM using [14C]oleoyl-CoA as substrate assessed as formation of cholesteryl [14C]-oleate […]
[31] = molecular target: T1, Sterol O-acyltransferase 1; experiment: as §10
[32] = molecular target: T2, Sterol O-acyltransferase 2; experiment: Inhibition of macrophage ACAT2 (unknown origin)
[33] = molecular target: T1, Sterol O-acyltransferase 1; experiment: Inhibition of ACAT1 (unknown origin)

CCCCCCCCCN(CC(C)(C)C)C(=O)N[C@H]1CCCC[C@@H]1OC(=O)CCNC(=O)[C@@H]1OC(C)(C)OCC1(C)C
IC50 [1]: 0.032 µM

CN(C)c1ccc(NC(=O)N(C[C@H]2CC[C@H](CN(C(=O)Nc3ccc(N(C)C)cc3)C3CCCCC3)CC2)C2CCCCC2)cc1
IC50 [2]: 0.0076 µM

O=C1CCCN2[C@@H]3[C@@]45CN6CCCC/C=C\CC[C@@]3(C=C(c3nccc7c3[nH]c3ccccc37)[C@@H]4CC6)O[C@]2(CC1)C5
inhibition (MDM [3]): Active

O=CC1=C[C@@]2(O)CC/C=C\CCCCN3CC[C@@H]1[C@]1(C[C@@H]4/C=C\CCCCN4[C@H]12)C3
inhibition (MDM [3]): Active

O[C@H]1/C=C/C[C@]2(O)C=C(c3nccc4c3[nH]c3ccccc34)[C@@H]3CCN(CCCC1)C[C@@]31C[C@@H]3/C=C\CCCCN3[C@H]12
inhibition (MDM [3]): Active

Oc1ccc2[nH]c3c(C4=C[C@@]5(O)CC/C=C\CCCCN6CCC4[C@]4(C[C@@H]7/C=C\CCCCN7[C@H]45)C6)nccc3c2c1 (some centres undefined)
inhibition (MDM [3]): Active

Oc1cccc2c1[nH]c1c(C3=C[C@@]4(O)CC/C=C\CCCCN5CC[C@@H]3[C@]3(CC6/C=C\CCCCN6[C@H]34)C5)nccc12 (some centres undefined)
inhibition (MDM [3]): Active

c1ccc2c(c1)[nH]c1cnccc12
inhibition (MDM [3]): Active

CC(C)c1cc(C(C)C)c(CC(=O)NS(=O)(=O)Oc2c(C(C)C)cccc2C(C)C)c(C(C)C)c1 [AVASIMIBE]
IC50 [4]: 9.2 µM | IC50 [5]: 23.5 µM

O[C@]12C=C(c3nccc4c3[nH]c3ccccc34)[C@@H]3CCN(CCCC/C=C\CC1)C[C@@]31C[C@@H]3/C=C\CCCCN3[C@H]12 [MANZAMINE A]
Activity (Mus musculus [6]): 45% | Activity (Mus musculus [7]): 50% | Activity (Mus musculus [8]): 40% | Activity (Mus musculus [9]): 20% | Activity (Mus musculus [10]): 40% | IC50 [11]: 5.8 µM | inhibition (Mus musculus [12]): Dose-dependent effect | IC50 [13]: 6.2 µM | inhibition [14]: Dose-dependent effect | inhibition [15]: Dose-dependent effect | IC50 [16]: 4.8 µM | inhibition [17]: Dose-dependent effect | IC50 [18]: 6.2 µM | Activity (MDM [19]): inactive | inhibition (CHO [20]): Dose-dependent effect | inhibition (CHO [21]): Dose-dependent effect | Activity (MDM [22]): inactive | Activity (MDM [23]): inactive | Activity [24]: Toxic | inhibition (MDM [25]): Active | Activity [26]: Toxic | Activity [27]: Toxic | IC50 [28]: 4.1 µM | inhibition (MDM [29]): Dose-dependent effect | inhibition (MDM [3]): Active | inhibition [30]: Dose-dependent effect | IC50 [31]: 6.4 µM

CCCCCCCCN1CCc2c(C)c(CC(=O)O)c(C)c(NC(=O)C(C)(C)C)c21 [PACTIMIBE]
IC50 [32]: 3 µM | IC50 [33]: 4.9 µM
